Tests used:
[1] = biological target: Phosphatidylinositol 4,5-bisphosphate 3-kinase catalytic subunit gamma isoform (Homo sapiens, UniProt P48736); assay: Inhibition of PI3K p110gamma in human basophil assessed as reduction in fMLP-induced basophil activation in presence of 25% serum by flow cytometry analysis; type: tissue-based
Summary of the method: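 Basophil activation via fMLP (p110γ) in 25% serum or in isolated WBCs in low serum, with increasing compound concentrations. Anti-CD63-FITC/anti-CCR3-PE staining; ≥150 (25% serum) or ≥75 (low serum) CCR3-high basophils gated; % CD63-positive normalized to 0.3% DMSO vehicle; concentration corrected for reagent dilution.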

[2] = biological target: T1, Phosphatidylinositol 4,5-bisphosphate 3-kinase catalytic subunit delta isoform (Homo sapiens, UniProt O00329); assay: Inhibition of PI3Kdelta in human whole blood assessed as reduction in anti-FCepsilonR1 mAb-stimulated basophil activation preincubated for 60 mins followed by anti-FCepsilonR1 mAb stimulation and measured after 25 mins by flow cytometry analysis; type: tissue-based
T1 sequence (O00329 whole entry): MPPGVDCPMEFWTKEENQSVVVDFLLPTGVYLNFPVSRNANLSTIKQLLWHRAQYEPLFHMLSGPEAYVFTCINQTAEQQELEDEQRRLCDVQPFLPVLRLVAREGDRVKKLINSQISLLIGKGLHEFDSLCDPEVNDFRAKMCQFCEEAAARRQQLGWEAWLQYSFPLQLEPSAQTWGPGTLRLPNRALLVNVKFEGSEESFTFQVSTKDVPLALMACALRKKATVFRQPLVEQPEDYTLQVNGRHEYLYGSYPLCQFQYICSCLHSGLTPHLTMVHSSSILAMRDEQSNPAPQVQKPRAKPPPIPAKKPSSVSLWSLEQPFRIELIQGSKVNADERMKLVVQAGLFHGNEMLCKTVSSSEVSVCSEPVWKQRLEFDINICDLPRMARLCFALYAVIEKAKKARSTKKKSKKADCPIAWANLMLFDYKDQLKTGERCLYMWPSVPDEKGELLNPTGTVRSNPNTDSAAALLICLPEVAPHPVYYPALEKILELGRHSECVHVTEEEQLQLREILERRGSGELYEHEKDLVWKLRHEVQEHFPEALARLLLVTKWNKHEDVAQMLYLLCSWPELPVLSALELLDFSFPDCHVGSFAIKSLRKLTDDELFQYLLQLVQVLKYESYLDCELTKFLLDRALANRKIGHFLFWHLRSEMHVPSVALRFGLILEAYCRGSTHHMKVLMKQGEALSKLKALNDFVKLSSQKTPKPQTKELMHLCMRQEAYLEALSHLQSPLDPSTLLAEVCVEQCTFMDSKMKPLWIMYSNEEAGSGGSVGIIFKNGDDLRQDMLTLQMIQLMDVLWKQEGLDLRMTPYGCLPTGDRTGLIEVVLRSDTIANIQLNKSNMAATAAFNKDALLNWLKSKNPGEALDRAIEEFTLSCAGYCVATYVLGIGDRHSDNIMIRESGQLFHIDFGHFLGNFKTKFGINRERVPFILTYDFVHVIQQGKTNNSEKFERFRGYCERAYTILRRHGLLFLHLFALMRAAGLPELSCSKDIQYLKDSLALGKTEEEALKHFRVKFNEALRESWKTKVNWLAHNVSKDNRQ

[3] = Volume of distribution at steady state in Beagle dog at 1 mg/kg, iv measured over 24 hrs by LC/MS/MS analysis; type: ADME, organism-based, Canis lupus familiaris; conditions: in vivo, read-out: Vdss
Summary of the method: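 Single intravenous dose of 1 mg/kg. Vehicles: rats and dogs 5% ethanol/55% PEG 400/40% water; cynomolgus monkeys 5% ethanol/22% PEG 400/73% water; rhesus monkeys 5% ethanol/25% PEG 400/70% water. Plasma concentration–time data gave Vss and iv half-life. Reported as mean ± SD, n = 3.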

[4] = biological target: T1, Phosphatidylinositol 4,5-bisphosphate 3-kinase catalytic subunit delta isoform; assay: Inhibition of PI3K p110delta in human basophil assessed as reduction in anti-FCepsilonR1 mAb-induced basophil activation preincubated for 60 mins followed by anti-FCepsilonR1 mAb stimulation and measured after 25 mins in presence of 25% serum by flow cytometry analysis; type: tissue-based
[5] = In vivo inhibition of PI3Kdelta in Lewis rat model of Freund's incomplete adjuvant-induced arthritis at 3 mg/kg, po bid administered for 7 days at 12 hrs interval starting from day 10 to day 16 post-immunization relative to control; type: functional; conditions: 168 h, time 7 day
Summary of the method: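 CIA Lewis rats dosed orally twice daily for 7 days at 0.3, 1 or 3 mg/kg; blood/plasma drug levels taken on day 7, 12 h after final dose, and related to PI3Kδ inhibition at trough.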

Phosphatidylinositol 4,5-bisphosphate 3-kinase catalytic subunit gamma isoform, sequence (P48736 whole entry, canonical isoform): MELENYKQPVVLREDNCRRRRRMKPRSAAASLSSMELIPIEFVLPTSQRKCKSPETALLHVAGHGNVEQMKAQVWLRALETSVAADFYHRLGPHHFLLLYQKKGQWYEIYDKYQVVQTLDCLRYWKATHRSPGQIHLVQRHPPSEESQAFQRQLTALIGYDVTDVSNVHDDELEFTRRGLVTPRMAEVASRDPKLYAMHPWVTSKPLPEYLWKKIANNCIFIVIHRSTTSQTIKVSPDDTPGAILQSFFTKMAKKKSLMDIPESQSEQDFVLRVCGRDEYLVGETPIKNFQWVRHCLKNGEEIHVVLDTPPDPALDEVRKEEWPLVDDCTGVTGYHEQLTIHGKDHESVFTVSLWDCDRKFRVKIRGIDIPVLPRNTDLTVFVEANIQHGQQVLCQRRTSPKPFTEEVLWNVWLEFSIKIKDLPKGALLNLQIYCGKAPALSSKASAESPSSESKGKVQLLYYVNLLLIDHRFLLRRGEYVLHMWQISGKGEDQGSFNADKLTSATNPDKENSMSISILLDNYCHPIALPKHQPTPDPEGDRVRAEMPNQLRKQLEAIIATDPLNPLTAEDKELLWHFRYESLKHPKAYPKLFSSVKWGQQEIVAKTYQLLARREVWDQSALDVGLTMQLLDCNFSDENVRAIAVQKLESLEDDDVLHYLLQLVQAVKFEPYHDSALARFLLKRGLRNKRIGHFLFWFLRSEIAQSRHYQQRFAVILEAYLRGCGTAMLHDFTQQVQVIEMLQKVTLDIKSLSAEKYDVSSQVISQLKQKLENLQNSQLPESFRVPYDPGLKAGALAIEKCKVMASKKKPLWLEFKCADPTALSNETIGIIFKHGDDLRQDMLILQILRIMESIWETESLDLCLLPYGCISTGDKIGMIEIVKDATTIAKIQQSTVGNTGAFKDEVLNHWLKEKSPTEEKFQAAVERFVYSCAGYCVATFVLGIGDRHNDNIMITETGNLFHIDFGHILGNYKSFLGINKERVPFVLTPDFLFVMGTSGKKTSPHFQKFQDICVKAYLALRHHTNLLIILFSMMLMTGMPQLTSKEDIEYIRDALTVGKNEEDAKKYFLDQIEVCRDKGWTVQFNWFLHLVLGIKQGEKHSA

N#Cc1c(N)nc(N)nc1N[C@H](c1nc2c(F)ccc(Cl)c2c(=O)n1-c1cccnc1)C1CC1 [GS-9901]
EC50 [1]: 581 nM
EC50 [2]: 1 nM
Vd [3]: 1.03 L/kg
EC50 [4]: 1.3 nM
inhibition in vivo at 3 mg/kg [5]: > 90%

— ChEMBL document CHEMBL4765230, “Discovery of Orally Efficacious Phosphoinositide 3-Kinase δ Inhibitors with Improved Metabolic Stability” (J Med Chem, 2016)
